Common to all, as to format: functional
The test system of experiment [1] is Helicobacter pylori. The experiment is described as follows: Anti-bacterial activity against Helicobacter pylori Clinical isolate F1 measured after 72 hrs incubation by modified broth dilution method. Background: In broth dilution the organism is exposed to a series of concentrations in liquid medium.
The test system of experiment [2] is Helicobacter pylori. The experiment is described as follows: Anti-bacterial activity against Helicobacter pylori NCTC 11637 measured after 72 hrs incubation by modified broth dilution method.
Experiment [3] has as its system Helicobacter pylori. The experiment is described as follows: Bactericidal activity against Helicobacter pylori Clinical isolate F1 measured after 72 hrs of incubation under microaerophilic conditions by modified broth dilution method. As to conditions: read-out: MBC99.9. A digest of the protocol:
(§1)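 H. pylori (NCTC 11637, F1, 23, F4). Wells with no visible growth in the MIC assay spotted (10 μL) onto Skirrow agar. Plates incubated 72 h at 37 °C, microaerophilic, 100% humidity. MBC = concentration killing 99.9% of the initial inoculum. Triplicate, on at least three different days.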

Experiment [4] relates to Helicobacter pylori. Description: Anti-bacterial activity against Helicobacter pylori measured after 72 hrs incubation by modified broth dilution method.
In experiment [5] the test system is Helicobacter pylori. Description: Bactericidal against Helicobacter pylori Clinical isolate F4 measured after 72 hrs of incubation under microaerophilic conditions by modified broth dilution method. The conditions noted are these: read-out: MBC99.9. The procedure, abridged:
as §1

Experiment [6] has as its system Helicobacter pylori. The experiment is described as follows: Bactericidal activity against Helicobacter pylori Clinical isolate 23 measured after 72 hrs of incubation under microaerophilic conditions by modified broth dilution method. As to conditions: read-out: MBC99.9. A digest of the protocol: as §1
Experiment [7] concerns Helicobacter pylori. Description: Anti-bacterial activity against Helicobacter pylori Clinical isolate F4 measured after 72 hrs incubation by modified broth dilution method.
Experiment [8] deals with Helicobacter pylori. Description: Anti-bacterial activity against Helicobacter pylori Clinical isolate 23 measured after 72 hrs incubation by modified broth dilution method.
Experiment [9] has as its system Helicobacter pylori. The experiment is described as follows: Bactericidal activity against Helicobacter pylori NCTC 11637 measured after 72 hrs of incubation under microaerophilic conditions by modified broth dilution method. The conditions noted are these: read-out: MBC99.9. A digest of the protocol: as §1
Experiment [10] has as its system Helicobacter pylori. The experiment is described as follows: Bactericidal against Helicobacter pylori measured after 72 hrs of incubation under microaerophilic conditions by modified broth dilution method. A digest of the protocol: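 Wells with no visible growth in the MIC assay spotted (10 μL) onto Skirrow agar. Plates incubated 72 h at 37 °C, microaerophilic, 100% humidity. Triplicate, on at least three different days.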

The structures appear in SMILES notation. Converted amounts (≈) assume the structure as drawn.

A word on the MIC: it is the lowest concentration found to suppress growth. Read a high MIC as a less susceptible organism. One may read the MIC50 as an inhibitory concentration at the 50% level, which refers to growth in some studies and to a panel of isolates in others. Low values mean higher susceptibility, high ones lower susceptibility. By MIC90 is commonly meant the lowest concentration that inhibits either 90% of growth or 90% of the strains tested, depending on the study. Low readings indicate higher susceptibility, high ones lower susceptibility.

As to `COc1cc(C=O)ccc1O` [VANILLIN], the MIC is greater than 128 µg/mL against Helicobacter pylori [1], greater than 128 µg/mL against Helicobacter pylori [2], 128 µg/mL (≈ 841 µM) against Helicobacter pylori [7] and greater than 128 µg/mL against Helicobacter pylori [8]. In addition, the MBC is greater than 128 µg/mL with Helicobacter pylori [3]; 128 µg/mL (≈ 841 µM) in the experiment with Helicobacter pylori [5]; greater than 128 µg/mL in the experiment on Helicobacter pylori [6]; greater than 128 µg/mL in the experiment on Helicobacter pylori [9]; greater than 128 µg/mL with Helicobacter pylori [10] (Helicobacter pylori, read-out: MBC99.9). The compound also returned an MIC50 in the experiment with Helicobacter pylori [4] greater than 128 µg/mL. For the same compound, in the experiment on Helicobacter pylori [4], the MIC90 is greater than 128 µg/mL.

`COc1cc(C=O)cc(/N=N/c2ccc(C#N)cc2)c1O`: the MIC against Helicobacter pylori [1] stood at 4 µg/mL (≈ 14.2 µM); in the experiment on Helicobacter pylori [2] it was 8 µg/mL (≈ 28.4 µM); in the experiment on Helicobacter pylori [7], 8 µg/mL (≈ 28.4 µM); in the experiment on Helicobacter pylori [8], 8 µg/mL (≈ 28.4 µM). Moreover, the MBC is 4 µg/mL (≈ 14.2 µM) with Helicobacter pylori [3], 8 µg/mL (≈ 28.4 µM) with Helicobacter pylori [5], 8 µg/mL (≈ 28.4 µM) in the experiment with Helicobacter pylori [6] and 16 µg/mL (≈ 56.9 µM) in the experiment with Helicobacter pylori [9]. In the experiment with Helicobacter pylori [4], the MIC50 was determined as 8 µg/mL (≈ 28.4 µM). In addition, in the experiment with Helicobacter pylori [4], the MIC90 is 8 µg/mL (≈ 28.4 µM). In addition, the MBC90 in the experiment with Helicobacter pylori [10] stood at 16 µg/mL (≈ 56.9 µM).

As for `COc1ccc(/N=N/c2cc(C=O)cc(OC)c2O)cc1`, the MIC against Helicobacter pylori [1] was 64 µg/mL (≈ 224 µM); against Helicobacter pylori [2] it was greater than 128 µg/mL; in the experiment on Helicobacter pylori [7], greater than 128 µg/mL; against Helicobacter pylori [8], greater than 128 µg/mL. For the same compound, the MBC with Helicobacter pylori [3] is 128 µg/mL (≈ 447 µM); in the experiment on Helicobacter pylori [5], greater than 128 µg/mL; in the experiment on Helicobacter pylori [6], greater than 128 µg/mL; in the experiment on Helicobacter pylori [9], greater than 128 µg/mL. In addition, the MIC50 in the experiment on Helicobacter pylori [4] was greater than 128 µg/mL. Besides, the MIC90 against Helicobacter pylori [4] is greater than 128 µg/mL. The MBC90 with Helicobacter pylori [10] is greater than 128 µg/mL.

For `Cc1ccccc1/N=N/c1cc(C(C)C)c(O)c(/N=N/c2ccccc2C)c1C`, the MIC is 128 µg/mL (≈ 331 µM) against Helicobacter pylori [1], greater than 128 µg/mL against Helicobacter pylori [2], 128 µg/mL (≈ 331 µM) against Helicobacter pylori [7] and 128 µg/mL (≈ 331 µM) against Helicobacter pylori [8]. Moreover, the MBC in the experiment with Helicobacter pylori [3], in the experiment with Helicobacter pylori [5], in the experiment with Helicobacter pylori [6] and with Helicobacter pylori [9] was greater than 128 µg/mL throughout. The compound also yielded an MIC50 in the experiment with Helicobacter pylori [4] of 128 µg/mL (≈ 331 µM). In addition, the MIC90 against Helicobacter pylori [4] was greater than 128 µg/mL. Further, in the experiment on Helicobacter pylori [10], the MBC90 is greater than 128 µg/mL.

For the origin of these results see ChEMBL document CHEMBL6109036, “Azo derivatives of monoterpenes as anti-Helicobacter pylori agents: from synthesis to structure-based target investigation” (RSC Med Chem, 2025).
